Laboratory results taken from ChEMBL document CHEMBL3271961, “Dibenztroponeacetic and -propionic acids. Potent new antiinflammatory agents” (1977).

Experiments:
Rattus norvegicus [1] = experiment: Antiinflammatory activity in rat assessed as inhibition of carrageenan-induced paw edema administered into pad of right hind paw 1 hr before carrageenan challenge measured after 4 hrs relative to phenylbutazone; type: functional; conditions: in the assay text read “administered po” for “administered into pad of right hind paw”
Summary of the method: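 Female rats, 80-90 g, gavaged with test material in 1 mL aqueous vehicle. One hour later, 0.05 mL of 1% carrageenan in 0.9% NaCl injected into the right hind paw pad. Rats killed 4 h after dosing. Both hind paws weighed, and the percent weight increase of the inflamed paw calculated. Six rats per group. Phenylbutazone standard usually at 3.6, 11 and 33 mg/kg.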

Mus musculus = experiment: Analgesic activity in po dosed mouse assessed as inhibition of phenylquinone-induced writhing measured up to 10 mins relative to aspirin; type: functional
Summary of the method: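 Male mice, 18-20 g, dosed orally in aqueous vehicle at time zero. Writhing induced 20 min later by ip injection of 0.25 mL 0.02% phenylquinone, then counted over the next 10 min. Groups of usually 8-10 mice. Aspirin standard given at 16.5, 50 and 150 mg/kg. Relative potency determined graphically or by Finney's methods.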

Rattus norvegicus [2] = experiment: Antiinflammatory activity in po dosed rat assessed as inhibition of carrageenan immersed cotton pellet-induced granuloma administered daily once for 7 days measured one day after last dose relative to indomethacin; type: functional
Summary of the method: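 Two 50-mg cotton pellets, soaked 24 h in 1% carrageenan, dried, then dipped in 1% penicillin G/1% streptomycin, implanted sc dorso-lumbar in 180-200 g rats (one sex per test). Daily oral dosing for 7 days. Next day, pellets with granulomas removed, dried 24 h at 100 °C, weighed. Usually nine rats/group. Indomethacin standard at 0.5, 1, 2, 4 mg/kg/day.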

Rattus norvegicus [3] = experiment: Antiarthritic activity in po dosed rat assessed as inhibition of adjuvant-induced arthritis administered twice daily for 17 days measured on day 18 relative to indomethacin

| SMILES | Ratio (Rattus norvegicus [1]) | Ratio (Mus musculus) | Ratio (Rattus norvegicus [2]) | Ratio (Rattus norvegicus [3]) |
| --- | --- | --- | --- | --- |
| CC(C(=O)O)c1ccc2c(=O)c3ccccc3ccc2c1 (single isomer, unassigned; (-)) | 1.5 | 1.5 | – | – |
| CC(C(=O)O)c1ccc2c(=O)c3ccccc3ccc2c1 (single isomer, unassigned; (+)) | 68 | 20 | – | – |
| CCCCCCCCCCCCCCCCCCCCOC(=O)C(C)c1ccc2c(=O)c3ccccc3ccc2c1 (racemic) | <=1 | <0.5 | – | – |
| O=C(O)Cc1ccc2c(=O)c3ccccc3ccc2c1 | 6 | 2 | 0.1 | 0.1 |
| CC(C(=O)O)c1ccc2c(=O)c3ccccc3ccc2c1 (racemic) | 44 | 12 | – | – |
| COC(=O)C(C)c1ccc2c(=O)c3ccccc3ccc2c1 (stereo not drawn) | 15 | – | – | 2 |
| CC(C(=O)OCCCCN(C)C)c1ccc2c(=O)c3ccccc3ccc2c1 (racemic) | 7 | <3 | – | – |
| C=C(C(=O)O)c1ccc2c(=O)c3ccccc3ccc2c1 | 4 | 1 | – | – |
| COC(=O)C(C)c1ccc2c(=O)c3ccccc3ccc2c1 (racemic) | 11 | 2 | – | – |
| CC(O)(C(=O)O)c1ccc2c(=O)c3ccccc3ccc2c1 (racemic) | <0.5 | 1.5 | – | – |
| CCC(C(=O)O)c1ccc2c(=O)c3ccccc3ccc2c1 (racemic) | 7 | 2 | – | – |
| CC(C(=O)[O-])c1ccc2c(=O)c3ccccc3ccc2c1.[Na+] (stereo not drawn) | 62 | – | – | – |
| CCN(C)CCOC(=O)C(C)c1ccc2c(=O)c3ccccc3ccc2c1 (racemic) | 20 | <2 | – | – |
| CC(C)(C(=O)O)c1ccc2c(=O)c3ccccc3ccc2c1 | 0.5 | – | – | – |
| CC(C(=O)OCCN(C)C)c1ccc2c(=O)c3ccccc3ccc2c1 (racemic) | 30 | 7 | – | – |
| CC(C)CCOC(=O)C(C)c1ccc2c(=O)c3ccccc3ccc2c1 (racemic) | 6 | 1.7 | – | – |
| CC(C(=O)OCCN1CCOCC1)c1ccc2c(=O)c3ccccc3ccc2c1.Cl (racemic) | 9 | <1 | – | – |
| CCN(CC)CCOC(=O)C(C)c1ccc2c(=O)c3ccccc3ccc2c1.Cl (racemic) | 14 | 10 | – | – |
| CCCCCCCCCCCCOC(=O)C(C)c1ccc2c(=O)c3ccccc3ccc2c1 (racemic) | 15 | <0.5 | – | – |
| CC(C(=O)OCCN(C)C)c1ccc2c(=O)c3ccccc3ccc2c1 (single isomer, unassigned; (+)) | 45 | – | – | – |
| CC(C(=O)OCCN1CCCCC1)c1ccc2c(=O)c3ccccc3ccc2c1 (racemic) | 15 | <2 | – | – |
| COC(=O)Cc1ccc2c(=O)c3ccccc3ccc2c1 | 3 | <1 | – | – |
